Assay results: ChEMBL document CHEMBL3875213, “Quinolines: Microwave-assisted synthesis and their antifungal, anticancer and radical scavenger properties” (Bioorg Med Chem, 2017)
Values after ≈ are worked out from the molar mass of the structure shown. Active and inactive are the calls of the source. No cut-off for these calls is given here.

Key:
Format in all cases: functional
[1] = system: Candida albicans; test: Growth inhibition of Candida albicans ATCC 10231 at 250 ug/ml incubated for 48 hrs under dark condition by broth microdilution assay relative to amphotericin B; details: ATCC 10231, 48 h, read-out: GI
Procedure, shortened: (§1)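 Yeast broth microdilution (CLSI M27-A3), RPMI-1640, inoculum 1-5 x 10^3 CFU/mL, DMSO ≤1%, 48 h at 30 °C in a moist, dark chamber. […]. Triplicate; amphotericin B as positive control.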

[2] = Antifungal activity against Cryptococcus neoformans ATCC 32264 incubated for 48 hrs under dark condition by broth microdilution assay
Procedure, shortened: (§2)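 Broth microdilution per CLSI M27-A3 in RPMI-1640. Inocula adjusted to 1-5 x 10^3 CFU/mL. Stocks in DMSO (≤1%), final 3.9-250.0 µg/mL. Incubated 48 h at 30 °C in a moist, dark chamber, read at OD 405. % inhibition computed from growth and sterility control wells, run in triplicate. MIC80/MIC50 taken from four-parameter logistic concentration-response curves; amphotericin B as positive control.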

[3] = Antioxidant activity assessed as fluorescent light-induced superoxide anion scavenging activity at 160 uM incubated for 10 mins by nitroblue tetrazolium dye based assay
Procedure, shortened: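 Superoxide generated photochemically in 50 mM phosphate buffer pH 7.8 with 13 mM L-methionine, 75 µM nitroblue tetrazolium, 100 µM EDTA and 2 µM riboflavin. Compound at 160 µM. 10 min at 25 °C under fluorescent light; dark controls. Read at 575 nm. Resveratrol as positive control; three independent experiments in triplicate.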

[4] = system: Candida albicans; test: Growth inhibition of Candida albicans ATCC 10231 at 62.5 ug/ml incubated for 48 hrs under dark condition by broth microdilution assay relative to amphotericin B; details: ATCC 10231, 48 h, read-out: GI; procedure, shortened: as §1
[5] = system: Candida albicans; test: Growth inhibition of Candida albicans ATCC 10231 at 3.9 ug/ml incubated for 48 hrs under dark condition by broth microdilution assay relative to amphotericin B; details: ATCC 10231, 48 h, read-out: GI; procedure, shortened: as §1
[6] = system: Candida albicans; test: Antifungal activity against Candida albicans ATCC 10231 incubated for 48 hrs under dark condition by broth microdilution assay; details: ATCC 10231, 48 h; procedure, shortened: as §2
[7] = system: Candida albicans; test: Growth inhibition of Candida albicans ATCC 10231 at 15.62 ug/ml incubated for 48 hrs under dark condition by broth microdilution assay relative to amphotericin B; details: ATCC 10231, 48 h, read-out: GI; procedure, shortened: as §1
[8] = system: Candida albicans; test: Growth inhibition of Candida albicans ATCC 10231 at 7.81 ug/ml incubated for 48 hrs under dark condition by broth microdilution assay relative to amphotericin B; details: ATCC 10231, 48 h, read-out: GI; procedure, shortened: as §1
[9] = system: Candida albicans; test: Growth inhibition of Candida albicans ATCC 10231 at 31.25 ug/ml incubated for 48 hrs under dark condition by broth microdilution assay relative to amphotericin B; details: ATCC 10231, 48 h, read-out: GI; procedure, shortened: as §1
[10] = system: Candida albicans; test: Growth inhibition of Candida albicans ATCC 10231 at 125 ug/ml incubated for 48 hrs under dark condition by broth microdilution assay relative to amphotericin B; details: ATCC 10231, 48 h, read-out: GI; procedure, shortened: as §1
[11] = Antioxidant activity assessed as DPPH radical scavenging activity incubated for 30 mins under dark condition
Procedure, shortened: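 DPPH (100 µM) in ethanolic medium, stirred 30 min in the dark, absorbance at 517 nm. Compound varied from 0 to 160 µg/mL to find the concentration scavenging 50% of radicals. Three independent experiments, each in triplicate.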

[12] = Antioxidant activity assessed as fluorescent light-induced superoxide anion scavenging activity incubated for 10 mins by nitroblue tetrazolium dye based assay
Procedure, shortened: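 Riboflavin/light superoxide system: 50 mM phosphate pH 7.8, 13 mM L-methionine, 75 µM NBT, 100 µM EDTA, 2 µM riboflavin, compound 0-200 µg/mL. Fluorescent light for 10 min at 25 °C, dark controls, scavenging measured at 575 nm. Resveratrol as reference.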

[13] = Antioxidant activity assessed as DPPH radical scavenging activity at 160 uM incubated for 30 mins under dark condition
Procedure, shortened: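 Compound at 160 µM incubated with 100 µM DPPH in ethanolic medium, stirred in the dark for 30 min, read at 517 nm. Resveratrol as positive control. Three independent experiments, each in triplicate.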

| SMILES | MIC50 [2] | MIC80 [2] | MIC50 [6] | MIC80 [6] | inhibition of growth at 250 µg/mL [1] | Activity [3] | inhibition of growth at 62.5 µg/mL [4] | inhibition of growth at 3.9 µg/mL [5] | inhibition of growth at 15.62 µg/mL [7] | inhibition of growth at 7.81 µg/mL [8] | inhibition of growth at 31.25 µg/mL [9] | inhibition of growth at 125 µg/mL [10] | SC50 [11] | SC50 [12] | Activity [13] |
| --- | --- | --- | --- | --- | --- | --- | --- | --- | --- | --- | --- | --- | --- | --- | --- |
| COc1ccc(-c2cc(-c3ccccc3)c3cc(Br)ccc3n2)cc1 | > 250 µg/mL | > 250 µg/mL | > 250 µg/mL | > 250 µg/mL | 10.6% | Active | 4.57% | 0% | 4.06% | 0% | 4.5% | 8.32% | – | – | – |
| FC(F)(F)c1ccc2nc(-c3ccccc3)cc(-c3ccccc3)c2c1 | 250 µg/mL (≈ 716 µM) | 250 µg/mL (≈ 716 µM) | > 250 µg/mL | > 250 µg/mL | 20.1% | – | 8.77% | 0% | 3.65% | 2.81% | 7.83% | 14% | 261 µM | > 250 µM | 45 to 55% |
| O=C(O)c1ccc2nc(-c3ccccc3)cc(-c3ccccc3)c2c1 | 250 µg/mL (≈ 768 µM) | > 250 µg/mL | 250 µg/mL (≈ 768 µM) | > 250 µg/mL | 57.5% | Active | 22.6% | 0% | 7.19% | 5.63% | 11.9% | 34.6% | – | – | – |
| FC(F)(F)c1cc2nc(-c3ccccc3)cc(-c3ccccc3)c2cc1Cl | 250 µg/mL (≈ 651 µM) | > 250 µg/mL | 250 µg/mL (≈ 651 µM) | > 250 µg/mL | 54.1% | – | 15.7% | 0% | 5.36% | 3.5% | 9.41% | 25.7% | – | – | – |
| Fc1ccc2nc(-c3ccccc3)cc(-c3ccccc3)c2c1 | > 250 µg/mL | > 250 µg/mL | 250 µg/mL (≈ 835 µM) | > 250 µg/mL | 67.5% | < 10% | 18.4% | 0% | 4.27% | 2.01% | 11.8% | 34.2% | – | – | – |
| O=[N+]([O-])c1ccc(-c2cc(-c3ccccc3)c3cc(Br)ccc3n2)cc1 | > 250 µg/mL | > 250 µg/mL | > 250 µg/mL | > 250 µg/mL | 18.2% | Active | 4.28% | 0% | 2.64% | 1.55% | 4.01% | 5.11% | – | – | 40% |
| Oc1ccc(/C=C/c2cc(O)cc(O)c2)cc1 | – | – | – | – | – | Active | – | – | – | – | – | – | 8.2 µM | 255 µM | Active |

Further lines, with some results ahead:

| MIC50 [2] | MIC80 [2] | MIC50 [6] | MIC80 [6] | SMILES | inhibition of growth at 250 µg/mL [1] | Activity [3] | inhibition of growth at 62.5 µg/mL [4] | inhibition of growth at 3.9 µg/mL [5] | inhibition of growth at 15.62 µg/mL [7] | inhibition of growth at 7.81 µg/mL [8] | inhibition of growth at 31.25 µg/mL [9] | inhibition of growth at 125 µg/mL [10] | SC50 [11] | SC50 [12] | Activity [13] |
| --- | --- | --- | --- | --- | --- | --- | --- | --- | --- | --- | --- | --- | --- | --- | --- |
| 7.8 µg/mL (≈ 21 µM) | 15.6 µg/mL (≈ 42 µM) | 125 µg/mL (≈ 337 µM) | 125 µg/mL (≈ 337 µM) | COc1cc2nc(-c3ccccc3)cc(-c3ccccc3)c2c(OC)c1OC | 100% | Active | 20.7% | 0% | 6.76% | 6.81% | 8.13% | 86.7% | 18.9 µM | > 250 µM | 70 to 85% |
| 15.6 µg/mL (≈ 49.4 µM) | > 250 µg/mL | > 250 µg/mL | > 250 µg/mL | Clc1ccc2nc(-c3ccccc3)cc(-c3ccccc3)c2c1 | 89.8% | < 10% | 33.1% | 0% | 14% | 8.07% | 20% | 53.9% | – | – | – |
| 125 µg/mL (≈ 383 µM) | 250 µg/mL (≈ 766 µM) | > 250 µg/mL | > 250 µg/mL | O=[N+]([O-])c1ccc2nc(-c3ccccc3)cc(-c3ccccc3)c2c1 | 36.1% | Active | 5.93% | 0% | 0% | 0% | 1.57% | 15.4% | 104 µM | > 250 µM | 45 to 55% |
| 15.6 µg/mL (≈ 52.5 µM) | > 250 µg/mL | > 250 µg/mL | > 250 µg/mL | Oc1ccc2c(-c3ccccc3)cc(-c3ccccc3)nc2c1 | 53.9% | – | 21.2% | 0% | 80.4% | 0% | 12.8% | 29.9% | – | – | 70 to 85% |
| 3.9 µg/mL (≈ 11.6 µM) | 15.6 µg/mL (≈ 46.2 µM) | > 250 µg/mL | > 250 µg/mL | CC(C)(C)c1ccc2nc(-c3ccccc3)cc(-c3ccccc3)c2c1 | 7.81% | 50% | 0% | 0% | 0% | 0% | 0% | 1.84% | > 250 µM | > 250 µM | – |
| 125 µg/mL (≈ 420 µM) | 250 µg/mL (≈ 841 µM) | 250 µg/mL (≈ 841 µM) | > 250 µg/mL | Oc1ccc2nc(-c3ccccc3)cc(-c3ccccc3)c2c1 | 12.2% | Active | 0% | 0% | 0% | 0% | 0% | 3.51% | > 250 µM | > 250 µM | 70 to 85% |
| 15.6 µg/mL (≈ 47.6 µM) | 31.2 µg/mL (≈ 95.3 µM) | 250 µg/mL (≈ 763 µM) | > 250 µg/mL | CSc1ccc2nc(-c3ccccc3)cc(-c3ccccc3)c2c1 | 66.3% | Active | 21.7% | 4.72% | 11.2% | 11.2% | 16% | 39.2% | – | – | – |
| 125 µg/mL (≈ 408 µM) | 250 µg/mL (≈ 816 µM) | 250 µg/mL (≈ 816 µM) | > 250 µg/mL | N#Cc1ccc2nc(-c3ccccc3)cc(-c3ccccc3)c2c1 | 69.9% | Active | 19.7% | 0% | 9.26% | 8.25% | 12.7% | 39% | 19.5 µM | 220 µM | 70 to 85% |
| 0.12 µg/mL (≈ 0.13 µM) | 0.25 µg/mL (≈ 0.271 µM) | 0.06 µg/mL (≈ 0.0649 µM) | 0.12 µg/mL (≈ 0.13 µM) | C[C@@H]1[C@H](O)[C@@H](C)/C=C/C=C/C=C/C=C/C=C/C=C/C=C/[C@H](O[C@@H]2O[C@H](C)[C@@H](O)[C@H](N)[C@@H]2O)C[C@@H]2O[C@](O)(C[C@@H](O)C[C@@H](O)[C@H](O)CC[C@@H](O)C[C@@H](O)CC(=O)O[C@H]1C)C[C@H](O)[C@H]2C(=O)O [AMPHOTERICIN B] | – | – | – | – | – | – | – | – | – | – | – |
